Compound activity as filed in PubChem.
Hits are enriched below; roughly 1.9% of the tested compounds scored in any of these assays.
ARFGAP1 inh – inhibitors of rat ARFGAP1 GAP activity, primary screen, biochemical, fluorescence polarization, GDP tracer | ADP-ribosylation factor GTPase-activating protein 1 (Rattus norvegicus), Q62848 | Arfgap1-stimulated ARF1 GTP hydrolysis, GDP FP detection | inhibition, % at 16.5 µM | 0.26% of 360,000 active | AID 651572, 2012;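 active means inhibition above a per-plate limit, mean inhibition of low control wells plus 3 SD, cut at about 25% in these data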;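 further: 0% = DMSO wells with enzyme and 100% = wells lacking Arfgap1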
Target sequence (Q62848 1-136 limits assumed): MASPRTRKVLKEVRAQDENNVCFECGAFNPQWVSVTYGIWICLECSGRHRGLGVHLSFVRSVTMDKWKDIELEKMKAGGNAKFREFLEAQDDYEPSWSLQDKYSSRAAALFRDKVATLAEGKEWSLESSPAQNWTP
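Material: rat Arfgap1 GAP domain (His6, aa 1-136), purified enzyme. Also added: human ARF1(Δ1-17)-GTP substrate. Compound dosing: 16.5 µM single point, 1.26% DMSO. Timing: enzyme reaction 120 min at 25 °C after 20 min preincubation. Signal: GDP detection by fluorescence polarization. Read-out basis: percent inhibition of GAP-stimulated GDP formation, scaled between DMSO and no-Arfgap1 medians.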
PLC-beta3 inh – human PLC-beta3 inhibitors, primary screen, biochemical, fluorescence. inhibition, % at 12.2 µM. 0.18% of 370,000 active. Purified PLC-beta3, fluorogenic substrate. 1-phosphatidylinositol 4,5-bisphosphate phosphodiesterase beta-3 (Homo sapiens), Q01970. AID 720704, 2013; in the data active means inhibition above about 11%;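 further: 0% = median of compound wells on plate and 100% = full blocker control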
sPLA2-III inh – human group III sPLA2 inhibitors, primary screen, biochemical, QFRET, BODIPY PC-A2 liposome substrate; Group 3 secretory phospholipase A2 (Homo sapiens), Q9NZ20; QFRET BODIPY PC-A2 liposome hydrolysis, fluorescence; inhibition, % at 12.2 µM; 0.56% of 370,000 active; AID 743126, 2013;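 active means inhibition above mean plus 3 SD of compounds lying within the high and low control bounds, cut at about 19% in these data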;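 further: 0% = median of test compound wells and 100% = no enzyme DMSO wells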
Target sequence (Q9NZ20 whole entry, looked up): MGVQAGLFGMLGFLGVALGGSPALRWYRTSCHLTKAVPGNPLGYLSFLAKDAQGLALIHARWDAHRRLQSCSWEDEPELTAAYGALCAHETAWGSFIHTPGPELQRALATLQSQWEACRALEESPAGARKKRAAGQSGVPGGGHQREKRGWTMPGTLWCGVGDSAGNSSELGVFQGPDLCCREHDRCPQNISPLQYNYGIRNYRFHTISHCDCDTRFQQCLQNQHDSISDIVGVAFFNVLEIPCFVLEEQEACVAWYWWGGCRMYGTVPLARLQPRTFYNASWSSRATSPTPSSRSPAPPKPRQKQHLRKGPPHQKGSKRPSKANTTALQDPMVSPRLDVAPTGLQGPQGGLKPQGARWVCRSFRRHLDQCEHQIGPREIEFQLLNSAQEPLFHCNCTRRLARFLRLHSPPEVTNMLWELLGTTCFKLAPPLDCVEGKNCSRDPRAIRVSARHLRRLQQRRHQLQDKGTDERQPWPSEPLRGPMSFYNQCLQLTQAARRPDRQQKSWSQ
ASAP1 inh – inhibitors of human ASAP1 ArfGAP activity, primary screen, biochemical, fluorescence polarization. Arf-GAP with SH3 domain, ANK repeat and PH domain-containing protein 1 (Homo sapiens), …. AID 624377, 2012. inhibition, % at 16.5 µM. ASAP1-stimulated ARF1 GTP hydrolysis, GDP FP detection. 0.19% of 360,000 active; in the data active means inhibition above about 25%;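 further: 0% = vehicle with enzyme and substrate and 100% = no enzyme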
PLCg1 inh – PLC-gamma1 enzyme inhibitors, primary screen, biochemical, fluorescence, purified enzyme | 0.84% of 370,000 active | fluorogenic substrate | inhibition, % at 12.2 µM; in the data active means inhibition above about 9.5%
sPLA2 confirm – human group III sPLA2 inhibitors, confirmation, biochemical, QFRET, triplicate; recombinant hGIII-sPLA2, BODIPY PC-A2 QFRET fluorescence; 34% of 2,000 active; shares compounds with sPLA2-III inh; inhibition, % at 12.2 µM; AID 743280, 2014;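 active means mean inhibition across triplicates above the hit cutoff set in the earlier primary screen, cut at about 19% in these data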;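 further: 0% = enzyme with DMSO and 100% = DMSO wells lacking enzyme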
BODIPY interf – 535nm fluorescence optical interference, confirmation, artefact control for HGIII-sPLA2 inhibitor project, biochemical, QFRET; AID 743282, 2014; 8.5% of 2,000 active; inhibition, % at 12.2 µM; shares compounds with sPLA2-III inh; BODIPY FL product fluorescence interference;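 active means average inhibition above the solvent-only control mean plus 3 SD, cut at about 6% in these data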;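 further: 0% = DMSO with substrate plus product and 100% = DMSO with substrate alone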
535nm interf DR – 535nm fluorescence optical interference, dose response, artefact control for HGIII-sPLA2 inhibitor project, biochemical, QFRET; shares compounds with sPLA2-III inh; BODIPY FL product fluorescence interference, cell-free; IC50, µM; 240 tested, under 10 active; AID 743455, 2014;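 active means IC50 at or below 10 µM; inactive means IC50 above 10 µM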
An asterisk follows results filed as active.

S=C(NCC1CCCCC1)Nc1cccnc1 was read as ARFGAP1 inh -3, PLC-beta3 inh 0, sPLA2-III inh 23*, ASAP1 inh -2, PLCg1 inh 1, sPLA2 confirm 6 and BODIPY interf -6.
Screening CCCCCN=C(N)N/N=C/c1c[nH]c2ccc(OC)cc12 returned ARFGAP1 inh 5, PLC-beta3 inh -4, sPLA2-III inh 28*, ASAP1 inh -6, PLCg1 inh 1, sPLA2 confirm 40* and BODIPY interf -37.
Screening C#CCn1c(=NC(=O)c2ccc(Br)s2)sc2cccc(OC)c21 returned ARFGAP1 inh -5, PLC-beta3 inh -104, sPLA2-III inh -4, ASAP1 inh -11 and PLCg1 inh -76.
`C[C@@H]1CN(C(=O)OC(C)(C)C)CCN1c1ccc(N2CC[C@H](O)C2)c(C#N)c1` gave ARFGAP1 inh 8, PLC-beta3 inh -316, sPLA2-III inh 21*, ASAP1 inh 0, PLCg1 inh -244, sPLA2 confirm 8 and BODIPY interf -13.
Screening CCCOc1ccc(C(=O)Nc2ccc(NC(=O)c3cccs3)cc2)cc1 returned ARFGAP1 inh -8, PLC-beta3 inh 0, sPLA2-III inh -3, ASAP1 inh -8 and PLCg1 inh 2.
Screening N#C/C(=N\Nc1ccccc1)C(N)=S returned ARFGAP1 inh 1, PLC-beta3 inh 0, sPLA2-III inh 19*, ASAP1 inh -1, PLCg1 inh 4, sPLA2 confirm 33* and BODIPY interf -3.
COC(=O)Cc1nnn2c1[C@@H](C)[C@@H](c1ccccc1Br)OC[C@@H]2c1ccccc1 was read as ARFGAP1 inh 4, PLC-beta3 inh 0, sPLA2-III inh -2, ASAP1 inh 2 and PLCg1 inh 2.
`COC(=O)C(C)(C)ONC(=O)Nc1ccccc1Br` gave ARFGAP1 inh 14, PLC-beta3 inh -1, sPLA2-III inh 21*, ASAP1 inh -9, PLCg1 inh 5, sPLA2 confirm -4 and BODIPY interf -9.
Screening COc1ccc(OC)c(NC(=O)Nc2nc(C(N)CCc3ccccc3)cs2)c1 (stereo not given) returned ARFGAP1 inh 13, PLC-beta3 inh 0, sPLA2-III inh 23*, ASAP1 inh 9, PLCg1 inh 2, sPLA2 confirm 13 and BODIPY interf -14.
Screening CC1=C(C(=O)N(C)C)CC(CC(=O)NCc2cccc3ccccc23)C(=O)N1CCCN1CCCC1=O (stereo not given) returned ARFGAP1 inh -5, PLC-beta3 inh 2, sPLA2-III inh 21*, ASAP1 inh 5, PLCg1 inh 1, sPLA2 confirm -3 and BODIPY interf -7.
`COc1cc(/C=N/n2c(COc3ccccc3)n[nH]c2=S)cc(OC)c1OC(C)=O` gave ARFGAP1 inh 16, PLC-beta3 inh -7, sPLA2-III inh 24*, ASAP1 inh 2, PLCg1 inh 0, sPLA2 confirm 17 and BODIPY interf -2.
For S=c1[nH]nc(-c2ccc(Cl)cc2)n1-c1ccc2c(c1)OCCO2 the results were ARFGAP1 inh 8, PLC-beta3 inh -8, sPLA2-III inh 21*, ASAP1 inh 20, PLCg1 inh -11, sPLA2 confirm 32*, BODIPY interf 1 and 535nm interf DR >122.
CCN=C1NC(c2ccc(Cl)cc2)C(C(=O)OC)=C(C)N1Cc1cccc(C(F)(F)F)c1 (stereo not given) was read as ARFGAP1 inh -2, PLC-beta3 inh 1, sPLA2-III inh -1, ASAP1 inh 3 and PLCg1 inh 4.
For Cc1cc(NS(=O)(=O)C2CCN(C(=O)Cc3ccc(Cl)c(Cl)c3)CC2)no1 the results were PLC-beta3 inh 1, sPLA2-III inh -7 and PLCg1 inh 0.
For CC(C)C(C#CC1CC1)NCc1ccc2c(c1)OCO2 (stereo not given) the results were PLC-beta3 inh 0, sPLA2-III inh 18 and PLCg1 inh 6.
`Cc1cc2c(cc1C)N(C(=O)CSc1nncn1C)C(C)(C)c1ssc(=S)c1-2` gave ARFGAP1 inh 5, PLC-beta3 inh -2, sPLA2-III inh 34*, ASAP1 inh -6, PLCg1 inh 2, sPLA2 confirm 12 and BODIPY interf -23.
Cc1cc(NS(=O)(=O)c2ccc3c(c2)CCC(=O)N3)ccc1Cl was read as PLC-beta3 inh -3, sPLA2-III inh -20 and PLCg1 inh -1.
For C/C(=N\NC(=O)c1nn(C)c(C)c1Br)c1ccc(NC(=O)c2ccccc2F)cc1 the results were ARFGAP1 inh 3, PLC-beta3 inh -3, sPLA2-III inh 22*, ASAP1 inh 12, PLCg1 inh 1, sPLA2 confirm -1 and BODIPY interf -11.
For O=C(NCCc1ccc(Cl)cc1)C1CCN(S(=O)(=O)c2cccs2)CC1 the results were ARFGAP1 inh 9, PLC-beta3 inh 3, sPLA2-III inh -24, ASAP1 inh 8 and PLCg1 inh -1.
For O=c1[nH]n(Cc2ccccc2)c2ccccc12 the results were ARFGAP1 inh 8, PLC-beta3 inh -98, sPLA2-III inh 20*, ASAP1 inh 1, PLCg1 inh -82, sPLA2 confirm 7 and BODIPY interf -3.
For O=C(Nc1ccc([N+](=O)[O-])cc1)c1cn(-c2ccccc2)nc1-c1cc2ccccc2o1 the results were ARFGAP1 inh 13, PLC-beta3 inh -2, sPLA2-III inh 20*, ASAP1 inh 12, PLCg1 inh 2, sPLA2 confirm -3 and BODIPY interf -8.
Screening O=C(Nc1nc(-c2ccccn2)cs1)c1ccc(Cl)s1 returned ARFGAP1 inh 2, PLC-beta3 inh -11, sPLA2-III inh 27*, ASAP1 inh -1, PLCg1 inh -9, sPLA2 confirm 24* and BODIPY interf -3.
`CC(C)NC(=S)N/N=C/c1cc(Br)ccc1O` gave ARFGAP1 inh 2, PLC-beta3 inh inactive, sPLA2-III inh 29*, ASAP1 inh 3, PLCg1 inh -485, sPLA2 confirm 5 and BODIPY interf 5.
